Test results: ChEMBL document CHEMBL1145119, “Esters, retroesters, and a retroamide of palmitic acid: pool for the first selective inhibitors of N-palmitoylethanolamine-selective acid amidase” (J Med Chem, 2003)

Columns and labels:
[1] = target: T1, Fatty-acid amide hydrolase 1 (Rattus norvegicus) (UniProt P97612); assay: Compound was tested for the inhibition of fatty acid amide hydrolase from rat brain homogenates at 10 uM in buffer B of pH 9 by using 10 uM [3H]ethanolamine-labeled anandamide as substrate; format: tissue-based
T1 sequence (whole entry): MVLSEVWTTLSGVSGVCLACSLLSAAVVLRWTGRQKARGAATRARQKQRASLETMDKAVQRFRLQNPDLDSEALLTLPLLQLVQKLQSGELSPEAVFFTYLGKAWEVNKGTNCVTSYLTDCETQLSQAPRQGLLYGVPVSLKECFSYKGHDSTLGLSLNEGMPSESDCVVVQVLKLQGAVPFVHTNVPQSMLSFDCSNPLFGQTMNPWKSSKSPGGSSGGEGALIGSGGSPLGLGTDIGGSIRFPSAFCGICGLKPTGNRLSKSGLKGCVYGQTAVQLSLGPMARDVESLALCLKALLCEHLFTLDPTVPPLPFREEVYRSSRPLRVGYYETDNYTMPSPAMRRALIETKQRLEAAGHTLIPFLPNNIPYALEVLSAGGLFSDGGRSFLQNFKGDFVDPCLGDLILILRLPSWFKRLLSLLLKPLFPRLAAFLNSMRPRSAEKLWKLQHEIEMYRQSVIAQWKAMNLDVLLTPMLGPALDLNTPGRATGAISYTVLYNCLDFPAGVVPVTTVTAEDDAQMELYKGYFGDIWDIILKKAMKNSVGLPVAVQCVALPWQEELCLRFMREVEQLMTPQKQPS
How it was run: (§1)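 The rat brain homogenate FAAH assay used 10 μM [3H]-ethanolamine-labeled anandamide as substrate. Protein was 10 μg per assay at pH 6 and 3 μg at pH 9. Buffer A was 10 mM Tris-HCl and 1 mM EDTA with fatty acid-free BSA. Buffer B was 125 mM Tris, 1 mM EDTA, 0.2% glycerol, 0.02% Triton X-100 and 0.4 mM HEPES, without BSA. pH was adjusted with NaOH or HCl. Compounds were tested at 10, 30 and 100 μM. The value is percent inhibition.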

[2] = target: T1, Fatty-acid amide hydrolase 1 (Rattus norvegicus); assay: Inhibition of fatty acid amide hydrolase (FAAH) from rat brain homogenates at 10 uM; format: tissue-based
How it was run: (§2)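 Hydrolysis of [3H]-anandamide by rat brain homogenate was measured at assay pH 7.6. Compound was mostly tested over 0.5–100 μM, and percent inhibition is given at 10 and 100 μM. A value below 0 means activity remaining exceeded 100%.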

[3] = target: N-acylethanolamine-hydrolyzing acid amidase (Rattus norvegicus) (UniProt Q5KTC7); assay: Inhibition of N-palmitoylethanolamine-selective acid amidase (NPAA) from rat lung homogenates at 100 uM
[4] = target: Cannabinoid receptor 1 (Homo sapiens) (UniProt P21554); assay: Binding affinity against human Cannabinoid receptor 1 using CHO-hCB1 transfected cell membrane and [3H]CP-55940 as radioligand at 10 uM
How it was run: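 Membranes from CHO cells transfected with human CB1 were incubated with 1 nM [3H]-CP55,940 and test compound at 10 μM. Nonspecific binding was defined with 10 μM HU-210. The value is percent inhibition of specific radioligand binding.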

[5] = target: T1, Fatty-acid amide hydrolase 1 (Rattus norvegicus); assay: Compound was tested for the inhibition of fatty acid amide hydrolase from rat brain homogenates at 10 uM in buffer A of pH 6 by using 10 uM [3H]ethanolamine-labeled anandamide as substrate; how it was run: as §1
[6] = target: T1, Fatty-acid amide hydrolase 1 (Rattus norvegicus); assay: Compound was tested for the inhibition of fatty acid amide hydrolase from rat brain homogenates at 10 uM in buffer A of pH 6 by using 100 uM [3H]ethanolamine-labeled anandamide as substrate; format: tissue-based
RBL-2H3 [7] = assay: Compound was tested for the inhibition of [3H]anandamide Uptake in RBL-2H3 cells at 100 uM; format: functional; details: Rattus norvegicus
How it was run: (§3)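 RBL-2H3 cells (passage 38) were preincubated with compound (10, 30 or 100 μM). They were then exposed to 2 μM [3H]-arachidonoyl-labeled anandamide for 8 min. Uptake was taken as accumulation in cell wells minus parallel cell-free wells. 200 μM AM404 served as positive control in every assay. The value is percent inhibition of uptake.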

[8] = target: T1, Fatty-acid amide hydrolase 1 (Rattus norvegicus); assay: Compound was tested for the inhibition of fatty acid amide hydrolase from rat brain homogenates at 10 uM in buffer B of pH 6 by using 10 uM [3H]ethanolamine-labeled anandamide as substrate; format: tissue-based; how it was run: as §1
[9] = target: T1, Fatty-acid amide hydrolase 1 (Rattus norvegicus); assay: Compound was tested for the inhibition of fatty acid amide hydrolase from rat brain homogenates at 10 uM in buffer A of pH 9 by using 100 uM [3H]ethanolamine-labeled anandamide as substrate; format: tissue-based
RBL-2H3 [10] = assay: Compound was tested for the inhibition of [3H]anandamide Uptake in RBL-2H3 cells at 30 uM; format: functional; details: Rattus norvegicus; how it was run: as §3
[11] = target: T1, Fatty-acid amide hydrolase 1 (Rattus norvegicus); assay: Compound was tested for the inhibition of fatty acid amide hydrolase from rat brain homogenates at 10 uM in buffer B of pH 6 by using 100 uM [3H]ethanolamine-labeled anandamide as substrate; format: tissue-based
[12] = target: T1, Fatty-acid amide hydrolase 1 (Rattus norvegicus); assay: Compound was tested for the inhibition of fatty acid amide hydrolase from rat brain homogenates at 10 uM in buffer A of pH 9 by using 30 uM [3H]ethanolamine-labeled anandamide as substrate; format: tissue-based
[13] = target: T1, Fatty-acid amide hydrolase 1 (Rattus norvegicus); assay: Compound was tested for the inhibition of fatty acid amide hydrolase from rat brain homogenates at 10 uM in buffer B of pH 9 by using 100 uM [3H]ethanolamine-labeled anandamide as substrate; format: tissue-based
[14] = target: T1, Fatty-acid amide hydrolase 1 (Rattus norvegicus); assay: Compound was tested for the inhibition of fatty acid amide hydrolase from rat brain homogenates at 10 uM in buffer A of pH 9 by using 10 uM [3H]ethanolamine-labeled anandamide as substrate; format: tissue-based; how it was run: as §1
[15] = target: Cannabinoid receptor 2 (Homo sapiens) (UniProt P34972); assay: Binding affinity against human CB2 receptor by using CHO-hCB2 transfected cell membrane [3H]WIN-55212-2 as radioligand at 10 uM
How it was run: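 Membranes from CHO cells transfected with human CB2 were incubated with 1 nM [3H]-WIN55,212-2 and test compound at 10 μM. Nonspecific binding was defined with 10 μM HU-210. The value is percent inhibition of specific radioligand binding.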

[16] = target: T1, Fatty-acid amide hydrolase 1 (Rattus norvegicus); assay: Inhibition of fatty acid amide hydrolase (FAAH) from rat brain homogenates at 100 uM; format: tissue-based; how it was run: as §2
RBL-2H3 [17] = assay: Compound was tested for the inhibition of [3H]anandamide Uptake in RBL-2H3 cells at 10 uM; format: functional; details: Rattus norvegicus; how it was run: as §3
[18] = target: T1, Fatty-acid amide hydrolase 1 (Rattus norvegicus); assay: Compound was tested for the inhibition of fatty acid amide hydrolase from rat brain homogenates at 10 uM in buffer A of pH 6 by using 30 uM [3H]ethanolamine-labeled anandamide as substrate; format: tissue-based
Rattus norvegicus = organism: Rattus norvegicus; assay: Compound was tested for the inhibition of N-palmitoylethanolamine-selective acid amidase (NPAA) from rat lung homogenates at 100 uM
How it was run: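 Enzyme (12 μg protein) was solubilized from the 12 000 × g pellet of rat lung homogenate. It was incubated with 100 μM [14C]-N-palmitoylethanolamine (10 000 cpm) and 100 μM compound for 30 min at 37 °C. Buffer was 50 mM citrate–sodium phosphate, pH 5.0, with 3 mM DTT and 0.1% Triton X-100. Radioactivity was read by imaging scan. The value is percent inhibition.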

Cannabinoid receptor 1 (Homo sapiens), sequence (P21554 whole entry): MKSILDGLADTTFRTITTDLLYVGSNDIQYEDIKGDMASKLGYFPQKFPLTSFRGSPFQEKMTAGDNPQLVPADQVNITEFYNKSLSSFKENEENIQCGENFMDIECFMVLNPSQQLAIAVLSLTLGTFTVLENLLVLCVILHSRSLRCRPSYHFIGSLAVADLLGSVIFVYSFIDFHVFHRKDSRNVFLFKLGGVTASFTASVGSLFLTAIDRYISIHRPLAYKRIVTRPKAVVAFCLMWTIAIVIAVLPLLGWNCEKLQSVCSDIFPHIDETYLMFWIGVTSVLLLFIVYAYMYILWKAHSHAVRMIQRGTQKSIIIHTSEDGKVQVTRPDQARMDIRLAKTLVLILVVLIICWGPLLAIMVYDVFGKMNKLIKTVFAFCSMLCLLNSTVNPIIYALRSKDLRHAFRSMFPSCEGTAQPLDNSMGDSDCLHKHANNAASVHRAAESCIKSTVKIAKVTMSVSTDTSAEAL
Cannabinoid receptor 2 (Homo sapiens), sequence (P34972 whole entry): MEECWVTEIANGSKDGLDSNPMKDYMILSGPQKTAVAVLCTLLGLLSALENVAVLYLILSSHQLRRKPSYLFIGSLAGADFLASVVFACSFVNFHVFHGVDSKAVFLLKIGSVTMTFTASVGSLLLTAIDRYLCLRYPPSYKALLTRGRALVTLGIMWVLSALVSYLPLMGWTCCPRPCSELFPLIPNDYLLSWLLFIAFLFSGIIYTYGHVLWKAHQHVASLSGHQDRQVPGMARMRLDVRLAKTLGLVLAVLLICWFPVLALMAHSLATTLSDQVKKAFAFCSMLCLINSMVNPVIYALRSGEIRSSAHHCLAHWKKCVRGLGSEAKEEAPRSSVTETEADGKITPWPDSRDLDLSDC
N-acylethanolamine-hydrolyzing acid amidase (Rattus norvegicus), sequence (Q5KTC7 whole entry, looked up): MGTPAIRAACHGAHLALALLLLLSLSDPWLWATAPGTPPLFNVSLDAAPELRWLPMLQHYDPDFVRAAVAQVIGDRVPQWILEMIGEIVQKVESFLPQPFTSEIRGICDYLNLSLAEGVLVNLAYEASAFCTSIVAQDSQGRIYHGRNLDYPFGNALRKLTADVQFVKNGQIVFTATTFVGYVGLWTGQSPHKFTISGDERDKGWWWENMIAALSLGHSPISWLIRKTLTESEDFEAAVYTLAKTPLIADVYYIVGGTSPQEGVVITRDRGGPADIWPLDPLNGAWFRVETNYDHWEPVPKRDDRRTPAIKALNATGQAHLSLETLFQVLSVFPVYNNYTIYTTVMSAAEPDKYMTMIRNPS

SMILES | inhibition [1] [%] | inhibition [2] [%] | inhibition [3] [%] | inhibition [4] [%] | inhibition [5] [%] | inhibition [6] [%] | inhibition at 100 µM (RBL-2H3 [7]) [%] | inhibition [8] [%] | inhibition [9] [%] | inhibition at 30 µM (RBL-2H3 [10]) [%] | inhibition [11] [%] | inhibition [12] [%] | inhibition [13] [%] | inhibition [14] [%] | inhibition [15] [%] | inhibition [16] [%] | inhibition at 10 µM (RBL-2H3 [17]) [%] | inhibition [18] [%] | inhibition (Rattus norvegicus) [%]
CCCCCCCCCCCCCCCNC(=O)CCO | 6 | < 0 | 77 | 4 | 8 | 2 | 28 | 11 | 7 | 13 | 16 | 5 | < 0 | 20 | 3 | 8 | 8 | – | –
CCCCCCCCCCCCCCCC(=O)OCc1ccccc1 | – | 6 | 50 | 5 | – | – | – | – | – | – | – | – | – | – | 5 | 24 | – | – | –
CCCCCCCCCCCCCCCC(=O)OC(C)(C)C | – | < 0 | 23 | 14 | – | – | – | – | – | – | – | – | – | – | 14 | < 0 | – | – | –
CCCCCCCCCCCCCCCC(=O)NCCO | – | 49 | 34 | 24 | – | – | – | – | – | – | – | – | – | – | 14 | 68 | – | – | –
CCCCCCCCCCCCCCCCOC(C)=O | – | < 0 | 68 | 10 | – | – | – | – | – | – | – | – | – | – | 9 | < 0 | – | – | –
CCCCCCCCCCCCCCCC(=O)OC(C)C | – | < 0 | 44 | 8 | – | – | – | – | – | – | – | – | – | – | 0.5 | < 0 | – | – | –
CCCCCCCCCCCCCCCC(=O)OCCBr | – | 19 | 45 | 2 | – | – | – | – | – | – | – | – | – | – | 2 | 31 | – | – | –
CCCCCCCCCCCCCCCC(=O)NC | – | 35 | 30 | 3 | – | – | – | – | – | – | – | – | – | – | 8 | 68 | – | – | –
CCCCCCCCCCCCCCCCOC(=O)CC [HEXADECYLPROPIONATE] | < 0 | < 0 | 71 | 12 | 2 | < 0 | 15 | 5 | 4 | 12 | < 0 | 21 | < 0 | 26 | 2 | < 0 | 11 | < 0 | –
CCCCCCCCCCCCCCCC(=O)OC1CCCCC1 [CYCLOHEXYL PALMITATE] | 12 | 6 | 84 | 14 | 8 | 37 | 29 | 20 | 12 | 16 | 51 | 17 | 46 | 5 | 6 | 36 | 5 | 2 | –
CCCCCCCCCCCCCCCC(=O)OC | – | 18 | – | 11 | – | – | – | – | – | – | – | – | – | – | 14 | 69 | – | – | 64
C=CCOC(=O)CCCCCCCCCCCCCCC | – | 16 | 48 | 2 | – | – | – | – | – | – | – | – | – | – | 1 | 36 | – | – | –
CCCCCCCCCCCCCCCC(=O)OCCCl | – | 27 | 55 | 14 | – | – | – | – | – | – | – | – | – | – | 6 | 45 | – | – | –
CCCCCCCCCCCCCCCC(=O)NC1CCCCC1 | – | 8 | 23 | 34 | – | – | – | – | – | – | – | – | – | – | 8 | 11 | – | – | –
CCCCCCCCCCCCCCCC(=O)NC(C)C | – | 30 | 25 | 25 | – | – | – | – | – | – | – | – | – | – | 12 | 52 | – | – | –
